Laboratory results reported in ChEMBL document CHEMBL1828519, “Tricyclic thiazolopyrazole derivatives as metabotropic glutamate receptor 4 positive allosteric modulators” (J Med Chem, 2011).
pEC50: −log10 of the molar value. Converted amounts (≈) assume the structure as drawn.

Columns and labels:
[1] = molecular target: T1, Metabotropic glutamate receptor 4 (Homo sapiens, UniProt Q14833); assay: Positive allosteric modulation of human mGlu4 receptor expressed in BHK cells assessed as potentiation of glutamate-induced calcium mobilization after 1 hr by FLIPR assay; format: functional, cell-based
T1 sequence (Q14833 whole entry): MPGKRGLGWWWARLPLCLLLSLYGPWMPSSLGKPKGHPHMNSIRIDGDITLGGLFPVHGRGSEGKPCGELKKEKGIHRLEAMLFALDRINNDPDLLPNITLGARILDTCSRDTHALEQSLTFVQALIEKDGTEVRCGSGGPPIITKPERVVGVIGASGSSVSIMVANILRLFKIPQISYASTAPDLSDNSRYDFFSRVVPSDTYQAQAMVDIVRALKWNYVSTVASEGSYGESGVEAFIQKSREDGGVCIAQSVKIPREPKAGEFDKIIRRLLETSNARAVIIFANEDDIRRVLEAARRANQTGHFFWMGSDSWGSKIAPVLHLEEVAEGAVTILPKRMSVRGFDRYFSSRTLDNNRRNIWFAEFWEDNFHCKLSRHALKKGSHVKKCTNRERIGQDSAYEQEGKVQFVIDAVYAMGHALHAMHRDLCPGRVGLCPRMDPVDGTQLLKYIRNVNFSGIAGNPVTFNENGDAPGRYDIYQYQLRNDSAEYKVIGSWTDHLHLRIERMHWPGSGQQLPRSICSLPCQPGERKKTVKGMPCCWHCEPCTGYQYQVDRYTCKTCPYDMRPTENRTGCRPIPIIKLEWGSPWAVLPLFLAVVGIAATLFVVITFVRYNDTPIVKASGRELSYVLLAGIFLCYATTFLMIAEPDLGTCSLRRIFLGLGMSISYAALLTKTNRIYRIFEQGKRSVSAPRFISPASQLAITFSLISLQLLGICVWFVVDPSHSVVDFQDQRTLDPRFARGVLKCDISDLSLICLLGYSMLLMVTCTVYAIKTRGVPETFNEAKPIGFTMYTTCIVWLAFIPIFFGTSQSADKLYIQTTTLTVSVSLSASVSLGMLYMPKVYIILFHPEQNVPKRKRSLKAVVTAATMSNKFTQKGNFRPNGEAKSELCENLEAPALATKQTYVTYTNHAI
In short: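 Stable BHK line co-expressing human mGlu4 and murine Gα15, plated on poly-D-lysine 24 h ahead. Cells loaded 1 h at 37 °C, 5% CO2 with Calcium 3 dye in HBSS/20 mM HEPES pH 7.4, 0.1% BSA, 2.5 mM probenecid. Test agent added with an EC20 glutamate challenge. Peak fluorescence change read by FLIPR and fitted to the Hill equation. At least two independent runs in duplicate, means reported.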

[2] = molecular target: T1, Metabotropic glutamate receptor 4; assay: Positive allosteric modulation of human mGlu4 receptor expressed in BHK cells assessed as potentiation of glutamate-induced response after 1 hr by FLIPR assay relative to glutamate; format: cell-based
In short: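 BHK cells stably co-expressing human mGlu4 and murine G-protein […], grown in DMEM at 37 °C, 5% CO₂. Cells seeded 24 h before assay, then loaded with Calcium 3 no-wash dye in HBSS/HEPES pH 7.4 with 0.1% BSA and 2.5 mM probenecid for 1 h at 37 °C. FLIPR calcium read after stimulation with EC₂₀ glutamate plus compound. Emax is percent of maximal glutamate response. Mean of ≥2 independent duplicate experiments.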

[3] = Kinetic solubility of the compound at pH 7.4 at room temperature; format: physicochemical; conditions: buffer, read-out: Kinetic_solubility
In short: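 Kinetic solubility measured from DMSO stock solutions at room temperature. Assay run at the pH named in each line.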

[4] = Apparent permeability of the compound by PAMPA assay; format: ADME
In short: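 Passive permeability measured in a PAMPA assay.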

Structure (SMILES)	pEC50 [1]	Emax [2] [%]	solubility kinetic [3] [µM]	Papp [4] [×10⁻⁶ cm/s]
c1ccc(Nc2nc3c(s2)CCCc2n[nH]cc2-3)nc1	–	120	–	–
c1csc(Nc2nc3c(s2)CCCc2n[nH]cc2-3)n1	< 5.00	35	–	–
Fc1ccc(Nc2nc3c(s2)CCCc2[nH]ncc2-3)nc1	6.12	–	< 0.1	0.3
OCc1cccc(Nc2nc3c(s2)CCCc2n[nH]cc2-3)n1	5.57	76	30 (≈ 9.4 µg/mL)	38.8
c1cc(Nc2nc3c(s2)CCCc2n[nH]cc2-3)nc(N2CCCC2)c1	–	14	–	–
Cc1ccnc(Nc2nc3c(s2)CCCc2n[nH]cc2-3)n1	–	210	–	–
c1cc(Nc2nc3c(s2)CCCc2[nH]ncc2-3)[nH]n1	5.49	–	190 (≈ 51.7 µg/mL)	25
Cn1ccc(Nc2nc3c(s2)CCCc2[nH]ncc2-3)n1	5.52	–	160 (≈ 45.8 µg/mL)	19
Cc1cccnc1Nc1nc2c(s1)CCCc1n[nH]cc1-2	–	84	–	–
CN(C)c1cccc(Nc2nc3c(s2)CCCc2n[nH]cc2-3)n1	–	150	–	–
Cc1cccc(Nc2nc3c(s2)CCCc2[nH]ncc2-3)n1	6.85	–	110 (≈ 32.7 µg/mL)	4.9
Cc1cccc(Nc2nc3c(s2)CCCc2n[nH]cc2-3)n1	–	200	–	–
c1cncc(Nc2nc3c(s2)CCCc2n[nH]cc2-3)c1	–	26	–	–
COc1ccnc(Nc2nc3c(s2)CCCc2[nH]ncc2-3)n1	7.00	–	0.6 (≈ 0.189 µg/mL)	0.3
Cc1ccc(Nc2nc3c(s2)CCCc2n[nH]cc2-3)nn1	< 5.00	6.3	21 (≈ 6.27 µg/mL)	31
c1[nH]nc2c1-c1nc(NC3CCCCC3)sc1CCC2	5.89	150	< 0.1	2.8
Cc1cccc(Nc2nc3c(s2)CCc2n[nH]cc2-3)n1	–	120	–	–
Cc1cc(C)nc(Nc2nc3c(s2)CCCc2n[nH]cc2-3)c1	–	4	–	–
Fc1cccc(Nc2nc3c(s2)CCCc2n[nH]cc2-3)n1	–	170	–	–
Fc1cccc(Nc2nc3c(s2)CCCc2[nH]ncc2-3)n1	6.98	–	0.2 (≈ 0.0603 µg/mL)	0.1

Structure (SMILES)	pEC50 [1]	Emax [2] [%]	solubility kinetic [3] [µM]	Papp [4] [×10⁻⁶ cm/s]
Cc1cc(C)nc(Nc2nc3c(s2)CCc2[nH]ncc2-3)c1	< 5.00	–	0.1 (≈ 0.0297 µg/mL)	1
COc1cccc(Nc2nc3c(s2)CCCc2n[nH]cc2-3)n1	–	100	–	–
Cc1cc(C)cc(-n2ncc3c(N4CCCC(C)C4)ncnc32)c1 (stereo not given)	5.34	100	–	–
Cc1cc(C)nc(Nc2nc3c(s2)CCCc2[nH]ncc2-3)c1	< 5.00	–	0.4 (≈ 0.125 µg/mL)	1.2
COc1ccnc(Nc2nc3c(s2)CCCc2n[nH]cc2-3)n1	–	230	–	–
c1cnc(Nc2nc3c(s2)CCCc2[nH]ncc2-3)cn1	< 5.00	–	78 (≈ 22.2 µg/mL)	3.8
N#Cc1cccc(Nc2nc3c(s2)CCCc2[nH]ncc2-3)n1	5.31	–	< 0.1	< 0.1
Cc1ccc(Nc2nc3c(s2)CCCc2n[nH]cc2-3)nc1	–	28	–	–
c1cnc(Nc2nc3c(s2)CCc2n[nH]cc2-3)nc1	–	180	–	–
Cc1cc(C)nc(Nc2nc3c(s2)CCc2n[nH]cc2-3)c1	–	11	–	–
COc1cccc(Nc2nc3c(s2)CCCc2[nH]ncc2-3)n1	6.19	–	0.1 (≈ 0.0313 µg/mL)	0.1
c1cc(Nc2nc3c(s2)CCCc2[nH]ncc2-3)nc(N2CCCC2)c1	< 5.00	–	< 0.1	0.1
O=C(Nc1ccccc1)[C@]12C[C@H]1/C(=N\O)c1ccccc1O2	–	120	–	–
c1cc(Nc2nc3c(s2)CCc2[nH]ncc2-3)ccn1	< 5.00	–	180 (≈ 48.5 µg/mL)	2.5
c1cncc(Nc2nc3c(s2)CCc2[nH]ncc2-3)c1	< 5.00	–	17 (≈ 4.58 µg/mL)	18.7
c1cncc(Nc2nc3c(s2)CCCc2[nH]ncc2-3)c1	< 5.00	–	3.8 (≈ 1.08 µg/mL)	35
Cc1ccc(N2C(=O)c3ccccc3NC2C(C)c2ccccc2)cc1 (stereo not given)	–	129	–	–
Cc1ccc(Nc2nc3c(s2)CCCc2[nH]ncc2-3)nc1	< 5.00	–	< 0.1	2.7
c1ccc(Nc2nc3c(s2)CCc2n[nH]cc2-3)cc1	–	160	–	–

Second part, the compound after the results:

pEC50 [1]	Emax [2] [%]	solubility kinetic [3] [µM]	Papp [4] [×10⁻⁶ cm/s]	Structure (SMILES)
< 5.00	19	–	–	Cc1[nH]ncc1-c1nc(Nc2ccccn2)sc1C
6.22	63	0.9 (≈ 0.294 µg/mL)	3.1	CCNc1cccc(Nc2nc3c(s2)CCCc2n[nH]cc2-3)n1
–	130	–	–	Cn1ccc(Nc2nc3c(s2)CCCc2n[nH]cc2-3)n1
6.12	120	–	–	O=C(Nc1cc(Cl)cc(Cl)c1)[C@H]1CCCC[C@H]1C(=O)O
6.47	–	< 0.1	< 0.1	CN(C)c1cccc(Nc2nc3c(s2)CCCc2[nH]ncc2-3)n1
–	144	–	–	Cc1nc2ccccc2nc1N/N=C/c1ccc(O)cc1
5.89	150	1.8 (≈ 0.512 µg/mL)	41	c1cc(Nc2nc3c(s2)CCCc2n[nH]cc2-3)ncn1
–	150	–	–	c1ccc(Nc2nc3c(s2)CCc2n[nH]cc2-3)nc1
–	170	–	–	Fc1ccc(Nc2nc3c(s2)CCCc2n[nH]cc2-3)nc1
5.66	–	< 0.1	< 0.1	c1ccc(Nc2nc3c(s2)CCc2[nH]ncc2-3)cc1
7.25	79	–	–	Cc1n[nH]cc1-c1csc(Nc2ccccn2)n1
–	50	–	–	N#Cc1cccc(Nc2nc3c(s2)CCCc2n[nH]cc2-3)n1
–	18	–	–	c1cnc(Nc2nc3c(s2)CCCc2n[nH]cc2-3)cn1
< 5.00	12	< 0.1	1.9	Cc1ccc(Nc2nc3c(s2)CCc2n[nH]cc2-3)nc1
5.47	–	0.2 (≈ 0.0595 µg/mL)	8	Cc1cccnc1Nc1nc2c(s1)CCCc1[nH]ncc1-2
–	11	–	–	c1cncc(Nc2nc3c(s2)CCc2n[nH]cc2-3)c1
–	10	–	–	c1cc(Nc2nc3c(s2)CCc2n[nH]cc2-3)ccn1
–	39	–	–	Cc1cc(Nc2nc3c(s2)CCCc2n[nH]cc2-3)n[nH]1
–	220	–	–	Clc1cccc(Nc2nc3c(s2)CCCc2n[nH]cc2-3)n1
6.54	78	< 0.1	< 0.1	CCOc1cccc(Nc2nc3c(s2)CCCc2n[nH]cc2-3)n1
< 5.00	5	1.9 (≈ 0.649 µg/mL)	0.1	COC(=O)c1cccc(Nc2nc3c(s2)CCCc2n[nH]cc2-3)n1
7.89	100	–	–	Cc1sc(Nc2ccccn2)nc1-c1cn[nH]c1
5.62	–	10 (≈ 2.86 µg/mL)	15	Cc1cc(Nc2nc3c(s2)CCCc2[nH]ncc2-3)[nH]n1
–	140	–	–	c1cc(Nc2nc3c(s2)CCCc2n[nH]cc2-3)n[nH]1
–	160	–	–	c1cnc(Nc2nc3c(s2)CCCc2n[nH]cc2-3)nc1
7.29	–	0.6 (≈ 0.179 µg/mL)	0.5	Cc1ccnc(Nc2nc3c(s2)CCCc2[nH]ncc2-3)n1
5.96	–	38 (≈ 12.1 µg/mL)	15.4	Clc1cccc(Nc2nc3c(s2)CCCc2[nH]ncc2-3)n1
